Test results published in ChEMBL document CHEMBL3774373, “Activity and Predicted Nephrotoxicity of Synthetic Antibiotics Based on Polymyxin B” (J Med Chem, 2016).
≈ marks a conversion by molar mass, not a printed value. Numbered stars: 1 amine (or outer) side, 2 acyl side, 3 side chain; on linkers, the order of the positions; unused ones are H or OH. Bridge positions count the residues as written; N and C are the ends. Square brackets hold non-standard residues; d marks the D form. Peptide text beside a SMILES is read from it. * marks the point of attachment. ξ: configuration not given here. Bip = N[C@@H](Cc1ccc(-c2ccccc2)cc1)C(=O)O; ξGly(octyl) = CCCCCCCCC(N)C(=O)O; NH(2-ClPh) = Clc1ccccc1N*; dDab = NCC[C@@H](N)C(=O)O; hSer = N[C@@H](CCO)C(=O)O; Octanoyl = CCCCCCCC(=O)*; Dab = NCC[C@H](N)C(=O)O; CO = O=C([*:1])[*:2]

Key:
Acinetobacter baumannii [1] = assay: Antibacterial activity against clinical isolate carbapenem and polymyxin resistant Acinetobacter baumannii Ptyela 100734512:2 after 18 hrs by 2 fold serial dilution method; assay type: functional; settings: Ptyela 100734512:2, 18 h
Procedure, shortened: (§1)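 Polymyxin-resistant clinical isolates were grown overnight at 37 °C in NB or MHB with shaking, diluted 50-fold in MHB and grown 1.5–3 h to mid-log phase. The inoculum was 5×10^5 CFU/mL. Compounds were 2-fold broth serial dilutions, final 32 to 0.015 μg/mL; the polymyxin controls ran 128–0.06 μg/mL. The MIC was the lowest concentration with no visible growth after 18 h at 37 °C.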

[2] = Cytotoxicity against human HepG2 cells after 24 hrs by resazurin assay; assay type: cell-based; settings: HepG2 cells
Escherichia coli = assay: Antibacterial activity against Escherichia coli ATCC 25922 after 18 hrs by 2 fold serial dilution method; assay type: functional; settings: ATCC 25922, 18 h
Procedure, shortened: (§2)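 Overnight cultures in nutrient or Mueller Hinton broth at 37 °C with shaking, diluted 50-fold into fresh MHB and grown 1.5–3 h to mid-log. Inoculum 5×10^5 CFU/mL in 2-fold serial dilutions, final range 32 to 0.015 μg/mL. MIC read visually after 18 h at 37 °C as the lowest concentration with no visible growth.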

Klebsiella pneumoniae [3] = assay: Antibacterial activity against multidrug resistant Klebsiella pneumoniae ATCC 700603 after 18 hrs by 2 fold serial dilution method; assay type: functional; settings: Klebsiella pneumoniae, 700603, 18 h
Procedure, shortened: (§3)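 Overnight cultures at 37 °C in nutrient or Mueller Hinton broth with shaking were diluted 50-fold in MHB and grown 1.5–3 h to mid-log phase. The inoculum was 5×10^5 CFU/mL in MHB. Compounds were 2-fold serially diluted, final 32 to 0.015 μg/mL. After 18 h at 37 °C, the MIC was read visually as the lowest concentration with no visible growth.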

Klebsiella pneumoniae [4] = assay: Antibacterial activity against clinical isolate carbapenem and polymyxin resistant Klebsiella pneumoniae Koprana 100650661:1 after 18 hrs by 2 fold serial dilution method; assay type: functional; settings: Koprana 100650661:1, 18 h; procedure, shortened: as §1
Klebsiella pneumoniae [5] = assay: Antibacterial activity against Klebsiella pneumoniae ATCC BAA-2146 expressing NDM-1 after 18 hrs by 2 fold serial dilution method; assay type: functional; settings: ATCC BAA-2146, 18 h; procedure, shortened: as §3
Pseudomonas aeruginosa [6] = assay: Antibacterial activity against Pseudomonas aeruginosa ATCC 27853 after 18 hrs by 2 fold serial dilution method; assay type: functional; settings: ATCC 27853, 18 h; procedure, shortened: as §2
Pseudomonas aeruginosa [7] = assay: Antibacterial activity against clinical isolate polymyxin resistant Pseudomonas aeruginosa FADDI-PA070 after 18 hrs by 2 fold serial dilution method; assay type: functional; settings: FADDI-PA070, 18 h; procedure, shortened: as §1
Klebsiella pneumoniae [8] = assay: Antibacterial activity against Klebsiella pneumoniae ATCC 13883 after 18 hrs by 2 fold serial dilution method; assay type: functional; settings: ATCC 13883, 18 h; procedure, shortened: as §2
Acinetobacter baumannii [9] = assay: Antibacterial activity against Acinetobacter baumannii ATCC 19606 after 18 hrs by 2 fold serial dilution method; assay type: functional; settings: ATCC 19606, 18 h; procedure, shortened: as §2
Pseudomonas aeruginosa [10] = assay: Antibacterial activity against clinical isolate polymyxin resistant Pseudomonas aeruginosa PA9704 after 18 hrs by 2 fold serial dilution method; assay type: functional; settings: PA9704, 18 h; procedure, shortened: as §1
Klebsiella pneumoniae [11] = assay: Antibacterial activity against clinical isolate carbapenem and polymyxin resistant Klebsiella pneumoniae 138-16357-20362 after 18 hrs by 2 fold serial dilution method; assay type: functional; settings: 138-16357-20362, 18 h; procedure, shortened: as §1
Staphylococcus aureus = assay: microbe, parasite or virus in culture; settings: ATCC 25923, 18 h

| SMILES | MIC (Acinetobacter baumannii [1]) [µg/mL] | CC50 at 24 h [2] [µM] | MIC (Escherichia coli) [µg/mL] | MIC (Klebsiella pneumoniae [3]) [µg/mL] | MIC (Klebsiella pneumoniae [4]) [µg/mL] | MIC (Klebsiella pneumoniae [5]) [µg/mL] | MIC (Pseudomonas aeruginosa [6]) [µg/mL] | MIC (Pseudomonas aeruginosa [7]) [µg/mL] | MIC (Klebsiella pneumoniae [8]) [µg/mL] | MIC (Acinetobacter baumannii [9]) [µg/mL] | MIC (Pseudomonas aeruginosa [10]) [µg/mL] | MIC (Klebsiella pneumoniae [11]) [µg/mL] | MIC (Staphylococcus aureus) [µg/mL] |
| --- | --- | --- | --- | --- | --- | --- | --- | --- | --- | --- | --- | --- | --- |
| CCCCCCCC(=O)N[C@@H](CCN)C(=O)N[C@H](C(=O)N[C@H](CO)C(=O)N[C@H]1CCNC(=O)[C@H]([C@@H](C)O)NC(=O)[C@H](CCN)NC(=O)[C@H](CCN)NC(=O)[C@H](CC(C)C)NC(=O)[C@@H](Cc2ccccc2)NC(=O)[C@H](CCN)NC1=O)[C@@H](C)O (Octanoyl-[Dab]T[dS][Dab][Dab][dF]L[Dab][Dab]T; lactam 4-C) | > 32 | > 300 | 4 (≈ 3.4 µM) | 2 (≈ 1.7 µM) | > 32 | 16 (≈ 13.6 µM) | 2 (≈ 1.7 µM) | > 32 | 0.5 (≈ 0.425 µM) | 1 (≈ 0.85 µM) | > 32 | > 32 | > 32 |
| CCCCCCCCC1NC(=O)[C@H](CCN)NC(=O)[C@@H](NC(=O)[C@H](CCN)NC(=O)[C@@H](NC(=O)[C@H](CCN)NC(=O)CCCCCCC)[C@@H](C)O)CCNC(=O)[C@H]([C@@H](C)O)NC(=O)[C@H](CCN)NC(=O)[C@H](CCN)NC(=O)[C@H](CC(C)C)NC1=O (some centres not stated) (Octanoyl-[Dab]T[Dab][Dab][Dab][ξGly(octyl)]L[Dab][Dab]T; lactam 4-C) | 16 (≈ 13.2 µM) | 254 | 2 (≈ 1.65 µM) | 1 (≈ 0.825 µM) | 16 (≈ 13.2 µM) | 1 (≈ 0.825 µM) | 2 (≈ 1.65 µM) | 4 (≈ 3.3 µM) | 2 (≈ 1.65 µM) | 1 (≈ 0.825 µM) | 8 (≈ 6.6 µM) | 16 (≈ 13.2 µM) | 16 (≈ 13.2 µM) |
| CCCCCCCC(=O)N[C@@H](CCN)C(=O)N[C@H](C(=O)N[C@@H](CCN)C(=O)N[C@H]1CCNC(=O)[C@H]([C@@H](C)O)NC(=O)[C@H](CCN)NC(=O)[C@H](CCNC(=O)[C@@H](N)CCC(=O)O)NC(=O)[C@H](CC(C)C)NC(=O)[C@@H](Cc2ccccc2)NC(=O)[C@H](CCN)NC1=O)[C@@H](C)O (Octanoyl-[Dab]T[Dab][Dab][Dab][dF]L[Dab](Glu)[Dab]T; lactam 4-C) | > 32 | > 300 | 1 (≈ 0.758 µM) | 4 (≈ 3.03 µM) | > 32 | 4 (≈ 3.03 µM) | 8 (≈ 6.07 µM) | > 32 | 8 (≈ 6.07 µM) | 4 (≈ 3.03 µM) | > 32 | > 32 | > 32 |
| CCCCCCCC(=O)N[C@H](CCN)C(=O)N[C@H](C(=O)NCC(=O)N[C@H]1CCNC(=O)[C@H]([C@@H](C)O)NC(=O)[C@H](CCN)NC(=O)[C@H](CCN)NC(=O)[C@H](CC(C)C)NC(=O)[C@@H](Cc2ccccc2)NC(=O)[C@H](CCN)NC1=O)[C@@H](C)O (Octanoyl-[dDab]TG[Dab][Dab][dF]L[Dab][Dab]T; lactam 4-C) | > 32 | > 300 | > 32 | 8 (≈ 6.98 µM) | > 32 | 32 (≈ 27.9 µM) | 16 (≈ 14 µM) | > 32 | > 32 | > 64 | > 32 | > 32 | > 64 |
| CCCCCCCC(=O)N[C@@H](CCN)C(=O)N[C@H](C(=O)N[C@@H](CCN)C(=O)N[C@H]1CCNC(=O)[C@H]([C@@H](C)O)NC(=O)[C@H](CCN)NC(=O)[C@H](CCO)NC(=O)[C@H](CC(C)C)NC(=O)[C@@H](Cc2ccccc2)NC(=O)[C@H](CCN)NC1=O)[C@@H](C)O (Octanoyl-[Dab]T[Dab][Dab][Dab][dF]L[hSer][Dab]T; lactam 4-C) | > 32 | > 300 | 1 (≈ 0.84 µM) | 2 (≈ 1.68 µM) | > 32 | 2 (≈ 1.68 µM) | 4 (≈ 3.36 µM) | > 32 | > 32 | 8 (≈ 6.72 µM) | > 32 | > 32 | > 32 |
| CC(C)C[C@@H]1NC(=O)[C@@H](Cc2ccccc2)NC(=O)[C@H](CCN)NC(=O)[C@@H](NC(=O)[C@@H](CO)NC(=O)[C@@H](NC(=O)[C@H](CCN)NC(=O)Nc2ccccc2Cl)[C@@H](C)O)CCNC(=O)[C@H]([C@@H](C)O)NC(=O)[C@H](CCN)NC(=O)[C@H](CCN)NC1=O ({NH(2-ClPh)-CO}-[Dab]T[dS][Dab][Dab][dF]L[Dab][Dab]T; lactam 4-C) | > 32 | > 300 | 32 (≈ 26.6 µM) | 16 (≈ 13.3 µM) | > 32 | > 32 | 8 (≈ 6.65 µM) | > 32 | 32 (≈ 26.6 µM) | > 32 | > 32 | > 32 | > 32 |
| CCCCCCCC(=O)N[C@@H](CCN)C(=O)N[C@H](C(=O)N[C@@H](CCN)C(=O)N[C@H]1CCNC(=O)[C@H]([C@@H](C)O)NC(=O)[C@H](CCCNC(=N)N)NC(=O)[C@H](CCN)NC(=O)[C@H](CC(C)C)NC(=O)[C@@H](Cc2ccccc2)NC(=O)[C@H](CCN)NC1=O)[C@@H](C)O (Octanoyl-[Dab]T[Dab][Dab][Dab][dF]L[Dab]RT; lactam 4-C) | > 32 | > 300 | 16 (≈ 12.8 µM) | 8 (≈ 6.42 µM) | > 32 | 4 (≈ 3.21 µM) | 1 (≈ 0.803 µM) | > 32 | > 32 | 32 (≈ 25.7 µM) | > 32 | > 32 | > 32 |
| CCCCCCCC(=O)N[C@@H](CCN)C(=O)N[C@H](C(=O)N[C@@H](CCN)C(=O)N[C@H]1CCNC(=O)[C@H]([C@@H](C)O)NC(=O)[C@H](CCN)NC(=O)[C@H](CCN)NC(=O)[C@H](Cc2ccc(-c3ccccc3)cc2)NC(=O)[C@@H](Cc2ccccc2)NC(=O)[C@H](CCN)NC1=O)[C@@H](C)O (Octanoyl-[Dab]T[Dab][Dab][Dab][dF][Bip][Dab][Dab]T; lactam 4-C) | 32 (≈ 24.6 µM) | 117 | 1 (≈ 0.769 µM) | 2 (≈ 1.54 µM) | 32 (≈ 24.6 µM) | 1 (≈ 0.769 µM) | 2 (≈ 1.54 µM) | 16 (≈ 12.3 µM) | 4 (≈ 3.08 µM) | 1 (≈ 0.769 µM) | 16 (≈ 12.3 µM) | > 32 | 8 (≈ 6.16 µM) |
| CCCCCCCC(=O)N[C@@H](CCN)C(=O)N[C@H](C(=O)N[C@@H](CCN)C(=O)N[C@H]1CCNC(=O)[C@H]([C@@H](C)O)NC(=O)[C@H](CCN)NC(=O)[C@H](CCN)NC(=O)[C@H](CC(C)C)NC(=O)[C@@H](Cc2ccccc2)NC(=O)[C@H](CCO)NC1=O)[C@@H](C)O (Octanoyl-[Dab]T[Dab][Dab][hSer][dF]L[Dab][Dab]T; lactam 4-C) | > 32 | > 300 | 16 (≈ 13.4 µM) | > 32 | > 32 | 32 (≈ 26.9 µM) | > 32 | > 32 | > 32 | > 32 | > 32 | > 32 | > 32 |
